Measured values reported in the EternaBench riboswitch data.

System: MS2 coat protein
Test: apparent Kd, MS2 coat protein; higher = weaker binding; RNA-MaP array; FMN 200 µM where present
Procedure, shortened: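 Green signal was scaled to red-channel RNA signal and control-cluster median Fmax, and the apparent Kd was taken as the median of filtered per-cluster binding-curve fits. The binding series used SNAP-549-labelled MS2 coat protein from 0.7 or 1.5 nM, doubling to 3 µM, on designs transcribed by stalled E. coli RNA polymerase on Illumina sequencing-chip clusters. Each series ran without and then with constant ligand in 100 mM Tris-HCl pH 7.5, 80 mM KCl, 4 mM MgCl2, BSA, DTT, yeast tRNA and Tween-20.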

[1] = designed as: OFF switch for flavin mononucleotide, no ligand
[2] = ligand present: flavin mononucleotide, designed as: OFF switch for flavin mononucleotide
[3] = designed as: ON switch for flavin mononucleotide, no ligand
[4] = ligand present: flavin mononucleotide, designed as: ON switch for flavin mononucleotide

Sequence	apparent Kd [1] [nM]	apparent Kd [2] [nM]	apparent Kd [3] [nM]	apparent Kd [4] [nM]
GACCUCACGGUCAGGAUAUCAGAACGUAAUGCGCAUGAGAAGGGACAUGAGGAUCACCCAUGUGGGCUCGUCGC	13.5	17		
GACGAACAUGAGGAUCACCCAUGUAAAGACGUACAAGGAUAUGUGUGGAAACCGUACUAUACAGAAGGUGUCUGUC			53.5	25.5
GACUGACAUGAGGAUCACCCAUGUAUUCAAACAUGAGGAUAUAUAACACAUCAUCGACGGAUAGAAGGCAUAGAUA			128	124
GACUGAUUGUAGAAGGUACUUGAAAAUAUUUAAUAACUCAUGUGACAUGAGGAUCACCCAUGUAGUAAGGAUAUACAUAUCACA			198	91
GACUGAUUGUAGAAGGUACUUGACAAUAUAUUUAAUUAUUGUAGACAUGAGGAUCACCCAUGUAGUAAGGAUAUACUUAUAACA			18.4	9.96
GACUGCCGAGGAUAUACAUGAGGAUCACCCAUGUGCUUCAGCAUUUUUUGAUGCAUGGGUAGAAGGCGGUAGUU	453	326		
GACUGCUGAGGAUAUACAUGAGGAUCACCCAUGUGCUUCAGCAUCGAAAGAUGCAUUGGUAGAAGGUAGUAGUC	11.4	20.1		
GACUGGCAGCUAGGAUAUGGGCGAUCACAUGAGGAUCACCCAUGUCAACAUCAAAACAAGAUUAACCAGAAGGAGCCGCGGGUU			16.1	110
GACUUCCGAGGAUAUACAUGAGGAUCACCCAUGUGCUUCAGCAUUUUUUGAUGCAUGGGUAGAAGGCGGUAGUU	261	281		
GAGAAGUCAGGAUAUGCUGCUCGUCACUUGCGUGAUGAGUAGCAGAAGGGACAUGAGGAUCACCCAUGUGGAAA	107	202		
GAGAUACAUGAGGAUCACCCAUGUGAGGAUAUCGGUUGGAGGAGGUGGAGGUUGAGUACGAGAAGGCACGGAUC	25	28.3		
GAGCCAUCGUGAGAUGGCUAACAUACAUGAGGAUCACCCAUGUAGGAUAUCGAUUGCUUUGCAGUCGAGAAGGACAUGUUUAAU	26.3	43.1		
GAGCCCUAAGGAUAUAGAAGGUCCAACAUGAGGAUCACCCAUGUACGGUGUGGACGUGGGCUAGAAGGUGGAACUU	188	147		
GAGCGAAAGCUCAAUGUCGAUAGCAGAAGGACAUCCUUCAACAUGAAAACAUGAGGAUCACCCAUGUAGGAUAUGCUAUCGACU	5.32	5.84		
GAGCGAAAGCUCAAUGUCGAUAGCAGAAGGACAUGAAAACAUGAAAAUACAUGAGGAUCACCCAUGUAGGAUAUGCUAUCGACU	6.7	24.3		
GAGCGAAAGCUCAAUGUCGAUAGCAGAAGGACAUGUAAUCAUGAAAUAACAUGAGGAUCACCCAUGUAGGAUAUGCUAUCGACU	309	88.8		
GAGCGAGGGACAGGAUAUGCGGCGAAACUCGCCGCAGAAGGGUCGACAUGAGGAUCACCCAUGUCCUUACGCUCCAAGUAGAGG			97	488
GAGCGGUGAGCAGGAUAUCCACAUUGCCUCCUACAUGAGGAUCACCCAUGUGGAGAAGGGUUUAUAAGUUCGUGUAUACUCAAU	10.5	10		
GAGCUAUGAGGAUAUGCAUAUAUACGGAUUCGUGUAGUACUACAUGAGGAUCACCCAUGUAGAAGGCGUGGCAG	13.1	15.1		

Sequence	apparent Kd [1] [nM]	apparent Kd [2] [nM]	apparent Kd [3] [nM]	apparent Kd [4] [nM]
GAGCUGUGAGGAUAUAAACCUGUGGGCUCAACCUAGCGGGUUUAGAAGGCACAUGAGGAUCACCCAUGUCCCAA	26	262		
GAGUGGAGGUAAGGAUAUACAAUGAUAAUCACAGUAGAAGGUACUAACAUGAGGAUCACCCAUGUAGGACUAUACCAGAGAGGG			17.4	18
GAGUGGUGGAAAGGAUAUGCAUUGUUAUUCACUGUAGAAGGUUCUAACAUGAGGAUCACCCAUGUAGGACUAUUCCUGUGUUUU			13.3	12.6
GAGUUGAACGAGAAGGCCACUACAUGAGGAUCACCCAUGUCGUAGAGUAUUGGAGGAUAUCGAUAGGCGUCUCAUGAGGACAUA	25.1	13.4		
GAUACACAUGAGGAUCACCCAUGUGAGGAUAUGCGUACGUUGUCCGUAGGCGACGUGCGCAGAAGGCGCGUGAG	52.6	84		
GAUACACAUGAGGAUCACCCAUGUUAGGAUAUUAGCGGGAAAGCUGUCAAAACGCCGAUGAGAAGGAACAGGAG	40.6	31.4		
GAUACACAUGAGGAUCACCCAUGUUAGGAUAUUAGCGGGAAAGCUGUCAGACAGUCGAUGAGAAGGAACAGGAG	32.5	31.6		
GAUAGUCCUGAGAAGGACAUGAGGAUCACCCAUGUGAUUAUACCAGUGCAAUGAAAGCACUGGAUGUAGGAUAUCAGGACUAUC	15.3	96.1		
GAUCAACAUGAGGAUCACCCAUGUCAGGAUAUGAUACUAUGUACUUCGGUACAUAGUAUCAGAAGGGACAGAUC	122	296		
GAUCAACAUGAGGAUCACCCAUGUGAGGAUAUGAUACUAUGUACUUCGGUACAUAGUAUCAGAAGGCACAUUGA	87.2	367		
GAUCAACAUGAGGAUCACCCAUGUGAGGAUAUGAUACUAUGUACUUCGGUACAUAGUAUCAGAAGGCAUGUGGA	158	39.4		
GAUCAACAUGAGGAUCACCCAUGUGAGGAUAUGUAUCAUAGAUCUUCGGAUCUAUGAUACAGAAGGCAUGUGGA	204	46.5		
GAUCCGGUCAAGAGGAUUUUGGAGUGAGAAGGGAGGCUGCUACAUGAGGAUCACCCAUGUGAUACUCAGGAUAUUAGUCUACUA			215	155
GAUCCUCGGUCAGGAUAUCCCGGCCGGCGGCCGGGAGAAGGGACAUGAGGAUCACCCAUGUUUCGGUCCUUACCCGCUUGGGUC	34	37.1		
GAUCCUUCUGUUAGGAUAUGCUACGGGCUUCCGCAGCAGAAGGAACAUGAGGAUCACCCAUGUCAAAUAAAAUC	37.1	168		
GAUCCUUCUGUUAGGAUAUGCUUCGGGCUUCCGCAGCAGAAGGAACAUGAGGAUCACCCAUGUCAAAUAAAAUC	22.9	94.1		
GAUCGGUGAGGAUAUACAUUUUAGCUCCUCGUAAAGCCAUGACAUGAGGAUCACCCAUGUAGAAGGUAUUGUGU	22.3	20		
GAUCUGACAGGAUAUACAUGAGGAUCACCCAUGUGCGAGCUAGCGAAAGCUAGCUUAGGUAGAAGGGUCAGAUC	12.2	18.1		
GAUGCUAUCGGAGGAUAUUCAUACCGGAAACGGACAUGAGGAUCACCCAUGUGGCGAAAGCCUUGGGAGAAGGCCGAUAGCAUC			610	20.5

Sequence	apparent Kd [1] [nM]	apparent Kd [2] [nM]	apparent Kd [3] [nM]	apparent Kd [4] [nM]
GAUUAACAUGAGGAUCACCCAUGUGAGGAUAUGGACUUGCCCACUUAACCAUUAGAGUCUAGAAGGCGCAUCUA	29.4	25.5		
GAUUCGGGAGGAUAUACAUGAGGAUCACCCAUGUGUUUUUUAUGUGUUAUGUUAUCAUGUAGAAGGUUUGGGUC	151	195		
GAUUGACAUGAGGAUCACCCAUGUGAGGAUAUCGGCCGGACCUUGUUAGCUUCCAUCGCGAGAAGGUACAUAGG	18.9	18.4		
GAUUGUUUUUAGAAGGUGCCGGCGAGAGCCGCAACAUGAGGAUCACCCAUGUGUCGGUGACGACGCAAGGAUAUGGAGGUGGUU			217	108
GAUUUCUAAGGAUAUACUGAUGUUCCUAAGUCUAGCGGCUCACAUGAGGAUCACCCAUGUAGAAGGUGGAGGUU	27.8	30.1		
GCAAAACAUGAGGAUCACCCAUGUCAACAAAAUCAAGGAUAUGAGCCGGCAAUGCCAGCAUCAGAAGGUGAACCUU			81.9	86.5
GCACAUUUGUAAGGAUAUACAACAUGAGGAUCACCCAUGUGUUGGAAUUUAGUAGAAGGUACAGACAUGAGGAUCACUUUUGUA			174	102
GCACAUUUGUAAGGAUAUACUACAUGAGGAUCACCCAUGUGCAUGGAGAUUGUAGAAGGUACAGCAAUAUUGAUUAACGUUAUA			134	77.2
GCACGAUAUCAGGAUAUGACUAGCUGCGGCUAGUCAGAAGGGAUGACAUGAGGAUCACCCAUGUGAUCACGUGC	57.6	78.7		
GCACGGUAUGUAGGAUAUGCAUAGCAUUGCUAUGCAGAAGGACAUGAGGAUCACCCAUGUAUGUAUUCCAUACUAAUCCCGUGU	5.55	5.2		
GCACUGGAUGUAGGAUAUCAGGACGAUAAGUCCUGAGAAGGACAUGAGGAUCACCCAUGUACACAAAACCAGUGCUAUAAUAUA	13.7	18.8		
GCACUGGAUGUAGGAUAUCAGGACGAUAAGUCCUGAGAAGGACAUGAGGAUCACCCAUGUGAAAAUUACCAGUGCAAUAAUAUA	14.4	39.9		
GCACUGGAUGUAGGAUAUCAGGACGAUAAGUCCUGAGAAGGACAUGAGGAUCACCCAUGUGCCUUAACCAGUGCAUAUAAUAUA	12.9	17.3		
GCACUUACGUUAGGAUAUGUAUCGGAAAACGAUACAGAAGGAAUAUGGGAACAUGAGGAUCACCCAUGUUCCUGAGACGAGUGC			69.1	41.6
GCACUUAUAUUUGAACCGAUUCGAACAUGAGGAUCACCCAUGUAGGAUAUGCUAAAAGUUGUGAUGCAGAAGGACAUUAAGUGC	5.44	6.74		
GCAGAAAGUGUAGGAUAUAGAAAUUAGCGGAAACGCAAUACAUGAGGAUCACCCAUGUUUCCUCACUAGAAGGGCAAAAGCUGC	16.8	14.1		
GCAGACGUAGUGAGGAUAUGCUCUACCUCGGUAGAGCAGAAGGCACAUGAGGAUCACCCAUGUGAUUUUUCUGC	40	573		
GCAGCGUAUGUAGGAUAUCGGUCAGUUUCUGAUCGAGAAGGACAUGAGGAUCACCCAUGUAAAUUACCGACUCUGUCGGGCUGC	6.64	8.6		
